Screening data as filed in PubChem.
OX1R antag-1 = blocks the human orexin 1 receptor; O43613; CHO/OX1R cells, Fluo-8 calcium fluorescence, orexin A; inhibition, % at 5 µM; actives 0.43% (n = 330,000);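 active means inhibition above its plate's threshold, mean inhibition of all tested compounds on the plate plus 3 SD, cut at about 37% in these data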;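 further: 0% = orexin A challenge wells and 100% = SB-334867-A antagonist wells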
Target sequence (O43613 whole entry, looked up): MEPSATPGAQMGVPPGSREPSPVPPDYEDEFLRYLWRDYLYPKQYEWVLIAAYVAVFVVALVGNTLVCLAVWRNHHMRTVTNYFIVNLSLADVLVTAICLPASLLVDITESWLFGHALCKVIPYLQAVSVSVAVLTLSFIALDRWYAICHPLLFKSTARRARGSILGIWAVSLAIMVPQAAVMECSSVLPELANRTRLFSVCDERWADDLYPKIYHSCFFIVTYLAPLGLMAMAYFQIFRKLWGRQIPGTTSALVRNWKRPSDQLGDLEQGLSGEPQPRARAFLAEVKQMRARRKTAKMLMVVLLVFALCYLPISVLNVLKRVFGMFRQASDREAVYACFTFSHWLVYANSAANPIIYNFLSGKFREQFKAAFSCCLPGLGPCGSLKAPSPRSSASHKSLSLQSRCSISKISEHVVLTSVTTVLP
CHO-K1 Ca antag = nonselective inhibitor or artifact in parental CHO-K1 cells; ATP-induced calcium, Fluo-8 fluorescence; inhibition, % at 3 µM; actives 0.6% (n = 360,000); AID 602250;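 active means inhibition above a per-plate cutoff, the plate's mean sample inhibition plus 3 SD, cut at about 24% in these data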;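 further: 0% = DMSO plus EC80 ATP and 100% = DMSO alone without ATP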
CHO-K1 Ca PAM = counter-screen for M1 PAMs: effect in parental CHO-K1 cells; activation, % at 3 µM; actives 0.02% (n = 360,000); AID 602247; ATP EC20, Fluo-8 calcium fluorescence; 0% at ATP EC20, 100% at ATP max;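 active means activation above the run cutoff, the mean activation of all test compounds plus 3 SD, cut at about 40% in these data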;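 further: peak over basal fluorescence ratio in a 140 s read after ATP addition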
CHO parental Ca = signal in parental CHO cells, OX1R antagonist counter-screen | AID 463079 | parental CHO-K1, ATP-induced calcium, Fluo-8 fluorescence | inhibition, % at 5.6 µM | actives 0.63% (n = 330,000);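 active means inhibition above that plate's mean sample inhibition plus 3 SD, cut at about 26% in these data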;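 further: 0% = ATP-challenged DMSO wells and 100% = DMSO wells without ATP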
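Test system: untransfected parental CHO cell line. Compound: one dose, 5.6 µM nominal. Detection: intracellular calcium via Fluo-8 no-wash fluorescent dye. Measure: % inhibition. Benchmarks: ATP-challenged DMSO wells low, unchallenged DMSO wells high.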
OX1R antag-2 = antagonists of human orexin 1 receptor (OX1R); O43613; OX1R-expressing cells, FRET antagonist read-out; inhibition, % at 6.6 µM; actives 1.8% (n = 330,000); AID 485270; in the data active means inhibition mostly above about 38%, no sharp cut-off; inactive means mostly below about 40%;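 further: 0% = agonist challenge alone and 100% = reference antagonist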
CHO-K1 Ca ag = counter-screen for M1 agonists: effect in parental CHO-K1 cells | Fluo-8 calcium fluorescence; scaled to maximal ATP response, vehicle zero | activation, % at 3 µM | actives 0.48% (n = 360,000) | AID 602248; in the data active means activation above about 15%;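 further: untransfected CHO-K1 host cells lacking M1 receptor as counterscreen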
* = called active by the depositor; . = no result given. Shown are actives, neighbours in structure and some others; about 2.9% of the full set was active somewhere.

SMILES	OX1R antag-1	CHO-K1 Ca antag	CHO-K1 Ca PAM	CHO parental Ca	OX1R antag-2	CHO-K1 Ca ag
Nc1nc(N)c2nc(CNc3ccc(C(=O)NC(CCC(=O)O)C(=O)O)cc3)cnc2n1 (centres undefined)	-6	.	.	-5	61*	.
COc1ccc(CN2CCCC2C(=O)Nc2ccc(OC)c(OC)c2)cc1OC (centres undefined)	-13	-22	-9	-2	16	0
O=C(Nc1ccc(-n2nncc2-c2ccco2)cc1)c1cc2ccccc2oc1=O	-13	-2	4	54*	10	0
NS(=O)(=O)c1cccc(C(=O)N2CCCc3ccccc32)c1	.	16	-12	.	.	1
O=C(OC(C(=O)NCc1ccccc1)c1ccccc1F)c1ccco1 (centres undefined)	-27	-5	-4	-24	10	1
CC1CCCN(S(=O)(=O)c2ccc(NC(=O)C3CC(=O)N(c4ccccc4)C3)cc2)C1 (centres undefined)	-8	-10	-21	6	6	2
CC(=O)Nc1ccc(NC(=O)c2ccc(N(Cc3ccccc3C)S(C)(=O)=O)cc2)cc1	19	1	-7	-14	23	1
O=C(Nc1ccc2nc3n(c(=O)c2c1)CCCCC3)c1cc([N+](=O)[O-])ccc1F	-16	-5	-8	-15	39	1
O=C1C=C(c2ccccc2)C(=O)N1Nc1ccccc1	26	-13	23	14	27	4
O=C1N=c2ccc(Br)cc2=C1c1sc(=O)[nH]c1O	-21	.	.	3	42*	.
O=C(COC(=O)c1cc(-c2cccs2)nn1-c1ccccc1)Nc1ccc(F)c([N+](=O)[O-])c1	-19	9	4	-4	25	2
CCc1ccc(Nc2n[n+](-c3ccccc3)c(-c3c(Cl)cccc3Cl)s2)cc1	103*	8	-3	93*	36	21*
COC(=O)/C(=C(O)\C=C\c1ccccc1[N+](=O)[O-])c1nc2ccccc2[nH]1	-23	-19	-8	-12	56*	1
O=C(c1[nH]c(C(F)(F)F)nc1-c1ccccc1)N1CCCCC1	.	26*	-7	.	.	0
N=c1c2ccccc2nc2n1CCCCC2	.	34*	-10	.	.	0
CNc1nc(NCc2ccccc2)c2sccc2n1	.	-5	-9	.	.	6
Cc1noc(C)c1C(=O)N1CCC1(C)C(=O)NS(=O)(=O)c1ccc(F)cc1F (centres undefined)	.	4	-2	.	.	0
O=C(NNC(=O)c1cc2ccccc2oc1=O)c1ccccc1[N+](=O)[O-]	-11	-9	8	-4	77*	1
CN(C)/C=N/C(=S)Nc1cc(Cl)cc(Cl)c1	-9	10	4	-3	9	18*
COc1ccc(NC(=O)NC2(C(=O)N3CCN(C)CC3)CCCCC2)cc1	8	-8	-3	-3	2	0
CC(C)NC(=O)N(C)C[C@H]1Oc2ccc(NC(=O)Nc3ccccc3)cc2C(=O)N([C@@H](C)CO)C[C@@H]1C	-15	-1	6	-2	4	0
Cc1cccc(NC(=O)C(C)N2C(=O)c3ccccc3S2(=O)=O)n1 (centres undefined)	-8	28*	-26	-17	12	0
CCOC(=O)N1CCN(S(=O)(=O)c2ccc(NC(C)=O)cc2)CC1	-17	-9	-10	1	2	1
COc1ccc(N(CC(=O)NCCSc2ccccn2)S(=O)(=O)c2ccccc2)c(OC)c1	-6	-1	3	-27	46*	7
CC(=O)N(C)c1ccc(NCc2cc(=O)oc3cc(C)c(O)cc23)cc1	-6	-13	18	2	9	1
SMILES	OX1R antag-1	CHO-K1 Ca antag	CHO-K1 Ca PAM	CHO parental Ca	OX1R antag-2	CHO-K1 Ca ag
CCOc1cccc(/C=C(/C#N)c2nc3ccccc3[nH]2)c1OCC(=O)O	-27	-3	14	-2	5	1
Cc1c(C(=O)OCC(=O)Nc2cccc(S(N)(=O)=O)c2)oc2c1ccc1ccccc12	27	-4	10	2	48*	2
CCC(CC)c1nnc(NC(=O)c2ccc3ccccc3n2)s1	-3	-1	16	-19	49*	0
Cc1cccc(/C(N)=N/OC(=O)c2cccc3ccccc23)c1	4	3	-13	-5	18	0
CCOC(=O)N1CCN(C(=O)CSCC(=O)Nc2nc(-c3ccc(-c4ccccc4)cc3)cs2)CC1	53*	7	8	91*	48*	8
COP(=O)(OC)C(Nc1ccc(C)cc1)c1ccc(Br)cc1 (centres undefined)	.	-1	-6	.	.	0
CCCCN(CC)CCCNC(=O)C1CCN(c2ncnc3c2sc2cccc(F)c23)CC1	-11	-1	-8	-15	62*	0
COc1cc(/C=C2/SC(=O)NC2=O)ccc1OCc1ccccc1	-19	14	-1	-7	54*	4
CC1(C)CC(NC(=O)COc2ccc([N+](=O)[O-])cc2)CC(C)(C)N1	-22	-11	19	-11	20	0
O=C(Nc1cccc(F)c1)C1CCN(S(=O)(=O)c2cccc3nonc23)CC1	-15	-16	2	9	20	20*
CCCOc1nc(C)cc(COC)c1C(N)=O	-12	0	4	-9	8	0
c1ccc2c(c1)[nH]c1c(N3CCC4(CC3)OCCO4)ncnc12	37	-13	18	60*	66*	7
C/C=C/COC(=O)C1=C(C)NC(=O)NC1c1ccc2c(c1)OCO2 (centres undefined)	-16	25*	-6	-10	5	1
COc1ccc(N(C(=O)c2ccco2)C(C(=O)NC2CCCC2)c2ccc(N3CCOCC3)cc2)c(OC)c1 (centres undefined)	-27	-1	-18	-17	18	-1
COC(=O)CNC(=O)COC(=O)c1ccc(Cl)nc1	-11	-22	20	-10	15	1
O=C(COc1ccc(Br)cc1)Nc1ccc(-c2nnc(-c3ccco3)o2)cc1	-21	-9	18	-3	-1	1
Cc1cc(OC(=O)Nc2ccccc2)ccc1Cl	.	0	9	.	.	8
O=C(CCCN1C(=O)c2cccc3cccc(c23)C1=O)NCc1cccs1	-21	-15	20	-21	12	1
COc1cccc(C(=O)c2c[nH]c(C(=O)NCCCN3CCOCC3)c2)c1	-10	5	-16	-7	8	0
CCOc1ccccc1NC(=O)CCNS(=O)(=O)c1cccc2nsnc12	-21	-17	8	-11	67*	1
c1coc(C2=NC(c3ccco3)C(c3ccco3)N2)c1 (centres undefined)	.	-1	5	.	.	0
O=C(/C=C/c1ccc([N+](=O)[O-])cc1)NCCN1C(=O)S/C(=C\c2ccc(F)cc2)C1=O	-11	13	4	-12	21	1
